tested on: not listed separately; experiment: Partition coefficient (logD6.5); conditions: octanol/water, pH 6.5

Row | SMILES | logD
1 | CCCC[C@H](N[C@@H](Cc1ccccc1)C(=O)N1CCC(OCOC)CC1)C(=O)N[C@@H](CC1CCCCC1)[C@@H](O)C[C@H](C(=O)NCCN1CCCC1)C(C)C | > 5
2 | CCCC[C@H](N[C@@H](Cc1ccccc1)C(=O)N1CCC(OCOC)CC1)C(=O)N[C@@H](CC1CCCCC1)[C@@H](O)C[C@H](C(=O)NCc1ccccn1)C(C)C | > 5

tested on: not listed separately; experiment: Average peak plasma concentration of compound after 10 mg/kg intraduodenal administration to Ferret; conditions: plasma

Row | SMILES | Cmax [ng/mL]
3 | CCCC[C@H](N[C@@H](Cc1ccccc1)C(=O)N1CCC(OCOC)CC1)C(=O)N[C@@H](CC1CCCCC1)[C@@H](O)C[C@H](C(=O)NCCN1CCCC1)C(C)C | 5500
4 | CCCC[C@H](N[C@@H](Cc1ccccc1)C(=O)N1CCC(OCOC)CC1)C(=O)N[C@@H](CC1CCCCC1)[C@@H](O)C[C@H](C(=O)NCc1ccccn1)C(C)C | 9120

tested on: not listed separately; experiment: Average area under curve at 10 mg/kg dose after intraduodenal administration to Ferret; conditions: in vivo

Row | SMILES | AUC [ng·h/mL]
5 | CCCC[C@H](N[C@@H](Cc1ccccc1)C(=O)N1CCC(OCOC)CC1)C(=O)N[C@@H](CC1CCCCC1)[C@@H](O)C[C@H](C(=O)NCCN1CCCC1)C(C)C | 8220
6 | CCCC[C@H](N[C@@H](Cc1ccccc1)C(=O)N1CCC(OCOC)CC1)C(=O)N[C@@H](CC1CCCCC1)[C@@H](O)C[C@H](C(=O)NCc1ccccn1)C(C)C | 14100

tested on: not listed separately; experiment: Oral bioavailability in ferret; conditions: in vivo

Row | SMILES | bioavailability [%]
7 | CCCC[C@H](N[C@@H](Cc1ccccc1)C(=O)N1CCC(OCOC)CC1)C(=O)N[C@@H](CC1CCCCC1)[C@@H](O)C[C@H](C(=O)NCCN1CCCC1)C(C)C | 29
8 | CCCC[C@H](N[C@@H](Cc1ccccc1)C(=O)N1CCC(OCOC)CC1)C(=O)N[C@@H](CC1CCCCC1)[C@@H](O)C[C@H](C(=O)NCc1ccccn1)C(C)C | 46

tested on: not listed separately; experiment: Average peak plasma concentration of compound after 1 mg/kg intravenous administration to rat; conditions: plasma

Row | SMILES | Cmax [ng/mL]
9 | CCCC[C@H](N[C@@H](Cc1ccccc1)C(=O)N1CCC(OCOC)CC1)C(=O)N[C@@H](CC1CCCCC1)[C@@H](O)C[C@H](C(=O)NCCN1CCCC1)C(C)C | 1310
10 | CCCC[C@H](N[C@@H](Cc1ccccc1)C(=O)N1CCC(OCOC)CC1)C(=O)N[C@@H](CC1CCCCC1)[C@@H](O)C[C@H](C(=O)NCc1ccccn1)C(C)C | 6250

tested on: not listed separately; experiment: Average peak plasma concentration of compound after 1 mg/kg intravenous administration to Ferret; conditions: plasma

Row | SMILES | Cmax [ng/mL]
11 | CCCC[C@H](N[C@@H](Cc1ccccc1)C(=O)N1CCC(OCOC)CC1)C(=O)N[C@@H](CC1CCCCC1)[C@@H](O)C[C@H](C(=O)NCCN1CCCC1)C(C)C | 3900
12 | CCCC[C@H](N[C@@H](Cc1ccccc1)C(=O)N1CCC(OCOC)CC1)C(=O)N[C@@H](CC1CCCCC1)[C@@H](O)C[C@H](C(=O)NCc1ccccn1)C(C)C | 10000

species: Homo sapiens; experiment: not given; conditions: Liver, Microsome

Row | SMILES | Rate (nM min-1 (nM of cytochrome P450)-1)
13 | CCCC[C@H](N[C@@H](Cc1ccccc1)C(=O)N1CCC(OCOC)CC1)C(=O)N[C@@H](CC1CCCCC1)[C@@H](O)C[C@H](C(=O)NCc1ccccn1)C(C)C | 3.52

tested on: not listed separately; experiment: Average peak plasma concentration of compound after 10 mg/kg intraduodenal administration to rat; conditions: plasma

Row | SMILES | Cmax [ng/mL]
14 | CCCC[C@H](N[C@@H](Cc1ccccc1)C(=O)N1CCC(OCOC)CC1)C(=O)N[C@@H](CC1CCCCC1)[C@@H](O)C[C@H](C(=O)NCCN1CCCC1)C(C)C | > 480
15 | CCCC[C@H](N[C@@H](Cc1ccccc1)C(=O)N1CCC(OCOC)CC1)C(=O)N[C@@H](CC1CCCCC1)[C@@H](O)C[C@H](C(=O)NCc1ccccn1)C(C)C | 4570

biological target: T1, Renin (Homo sapiens, UniProt P00797); experiment: Tested in vitro for its ability to inhibit the human plasma renin; type: cell-free; conditions: not given
T1 sequence (P00797 whole entry): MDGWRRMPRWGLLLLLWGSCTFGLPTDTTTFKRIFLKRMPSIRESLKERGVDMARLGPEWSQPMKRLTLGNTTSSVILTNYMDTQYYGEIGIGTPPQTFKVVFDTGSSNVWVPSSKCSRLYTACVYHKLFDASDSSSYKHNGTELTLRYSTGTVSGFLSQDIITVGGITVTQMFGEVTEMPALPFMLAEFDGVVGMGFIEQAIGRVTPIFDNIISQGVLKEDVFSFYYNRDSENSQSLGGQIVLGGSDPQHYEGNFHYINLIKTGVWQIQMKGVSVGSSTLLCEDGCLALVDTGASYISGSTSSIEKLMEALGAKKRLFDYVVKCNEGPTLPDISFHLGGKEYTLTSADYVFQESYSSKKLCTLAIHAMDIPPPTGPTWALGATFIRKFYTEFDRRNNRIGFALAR
Method in brief: (§1)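 IC50 against renin in plasma from the named species (dog, ferret, human, rat); single determination in most cases.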

Row | SMILES | IC50 [nM]
16 | CCCC[C@H](N[C@@H](Cc1ccccc1)C(=O)N1CCC(OCOC)CC1)C(=O)N[C@@H](CC1CCCCC1)[C@@H](O)C[C@H](C(=O)NCCN1CCCC1)C(C)C | 13
17 | CCCC[C@H](N[C@@H](Cc1ccccc1)C(=O)N1CCC(OCOC)CC1)C(=O)N[C@@H](CC1CCCCC1)[C@@H](O)C[C@H](C(=O)NCc1ccccn1)C(C)C | 12

biological target: Renin (Mustela putorius furo); experiment: Tested in vitro for its ability to inhibit the ferret plasma renin; conditions: not given

Row | SMILES | IC50 [nM]
18 | CCCC[C@H](N[C@@H](Cc1ccccc1)C(=O)N1CCC(OCOC)CC1)C(=O)N[C@@H](CC1CCCCC1)[C@@H](O)C[C@H](C(=O)NCc1ccccn1)C(C)C | 1000

tested on: not listed separately; experiment: Average area under curve for the compound at 1 mg/kg dose after intravenous administration to rat; conditions: in vivo

Row | SMILES | AUC [ng·h/mL]
19 | CCCC[C@H](N[C@@H](Cc1ccccc1)C(=O)N1CCC(OCOC)CC1)C(=O)N[C@@H](CC1CCCCC1)[C@@H](O)C[C@H](C(=O)NCCN1CCCC1)C(C)C | 340
20 | CCCC[C@H](N[C@@H](Cc1ccccc1)C(=O)N1CCC(OCOC)CC1)C(=O)N[C@@H](CC1CCCCC1)[C@@H](O)C[C@H](C(=O)NCc1ccccn1)C(C)C | 3130

tested on: not listed separately; experiment: Oral bioavailability in rat; conditions: in vivo, intraduodenal, 10 mg/kg

Row | SMILES | bioavailability [%]
21 | CCCC[C@H](N[C@@H](Cc1ccccc1)C(=O)N1CCC(OCOC)CC1)C(=O)N[C@@H](CC1CCCCC1)[C@@H](O)C[C@H](C(=O)NCCN1CCCC1)C(C)C | > 25
22 | CCCC[C@H](N[C@@H](Cc1ccccc1)C(=O)N1CCC(OCOC)CC1)C(=O)N[C@@H](CC1CCCCC1)[C@@H](O)C[C@H](C(=O)NCc1ccccn1)C(C)C | 21

biological target: Renin (Canis familiaris); experiment: Tested in vitro for its ability to inhibit the dog plasma renin; conditions: not given

Row | SMILES | IC50 [nM]
23 | CCCC[C@H](N[C@@H](Cc1ccccc1)C(=O)N1CCC(OCOC)CC1)C(=O)N[C@@H](CC1CCCCC1)[C@@H](O)C[C@H](C(=O)NCc1ccccn1)C(C)C | 75

biological target: T2, Renin (Rattus norvegicus, UniProt P08424); experiment: Tested in vitro for its ability to inhibit the rat plasma renin; type: functional, cell-free; conditions: not given; method in brief: as §1
T2 sequence (P08424 whole entry): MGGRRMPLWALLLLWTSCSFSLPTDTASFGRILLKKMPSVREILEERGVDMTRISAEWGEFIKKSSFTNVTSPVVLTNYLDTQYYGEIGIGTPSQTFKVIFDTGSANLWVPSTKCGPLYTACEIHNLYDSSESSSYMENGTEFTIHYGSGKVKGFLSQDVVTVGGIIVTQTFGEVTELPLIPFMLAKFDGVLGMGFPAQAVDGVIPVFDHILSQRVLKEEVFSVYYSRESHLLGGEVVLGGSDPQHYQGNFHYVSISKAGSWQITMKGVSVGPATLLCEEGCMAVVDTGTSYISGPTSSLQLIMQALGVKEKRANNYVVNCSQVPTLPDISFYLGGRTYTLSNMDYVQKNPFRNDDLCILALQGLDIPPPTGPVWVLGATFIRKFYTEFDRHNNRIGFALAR

Row | SMILES | IC50 [nM]
24 | CCCC[C@H](N[C@@H](Cc1ccccc1)C(=O)N1CCC(OCOC)CC1)C(=O)N[C@@H](CC1CCCCC1)[C@@H](O)C[C@H](C(=O)NCc1ccccn1)C(C)C | > 10000

tested on: not listed separately; experiment: Partition coefficient (logD7.4); conditions: octanol/water, pH 7.4

Row | SMILES | logD
25 | CCCC[C@H](N[C@@H](Cc1ccccc1)C(=O)N1CCC(OCOC)CC1)C(=O)N[C@@H](CC1CCCCC1)[C@@H](O)C[C@H](C(=O)NCCN1CCCC1)C(C)C | > 5
26 | CCCC[C@H](N[C@@H](Cc1ccccc1)C(=O)N1CCC(OCOC)CC1)C(=O)N[C@@H](CC1CCCCC1)[C@@H](O)C[C@H](C(=O)NCc1ccccn1)C(C)C | > 5

tested on: not listed separately; experiment: Average area under curve for the compound at 10 mg/kg dose after intraduodenal administration to rat; conditions: in vivo

Row | SMILES | AUC [ng·h/mL]
27 | CCCC[C@H](N[C@@H](Cc1ccccc1)C(=O)N1CCC(OCOC)CC1)C(=O)N[C@@H](CC1CCCCC1)[C@@H](O)C[C@H](C(=O)NCCN1CCCC1)C(C)C | > 850
28 | CCCC[C@H](N[C@@H](Cc1ccccc1)C(=O)N1CCC(OCOC)CC1)C(=O)N[C@@H](CC1CCCCC1)[C@@H](O)C[C@H](C(=O)NCc1ccccn1)C(C)C | 6870

tested on: not listed separately; experiment: Average area under curve for compound at 1 mg/kg dose intravenous administration to Ferret; conditions: in vivo

Row | SMILES | AUC [ng·h/mL]
29 | CCCC[C@H](N[C@@H](Cc1ccccc1)C(=O)N1CCC(OCOC)CC1)C(=O)N[C@@H](CC1CCCCC1)[C@@H](O)C[C@H](C(=O)NCCN1CCCC1)C(C)C | 2750
30 | CCCC[C@H](N[C@@H](Cc1ccccc1)C(=O)N1CCC(OCOC)CC1)C(=O)N[C@@H](CC1CCCCC1)[C@@H](O)C[C@H](C(=O)NCc1ccccn1)C(C)C | 3030

Reference: ChEMBL document CHEMBL1127457, “Nonpeptide renin inhibitors with good intraduodenal bioavailability and efficacy in dog” (J Med Chem, 1994)
